Source: PubChem (several laboratories)
In the library only some 3.9% were active in any assay of this set; here they are far more common.
CRFBP-R2 block = antagonists of CRF-binding protein/CRF-R2 receptor complex; HEK293 CRF-R2/CRF-BP, CRF-induced calcium fluorescence; inhibition, % at 11.8 µM; 350,000 tested, 0.59% active; AID 588475;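 active means inhibition of the ligand-induced calcium signal above about 50% at the single tested concentration, limit read from the data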
CRFR2-BP ag = agonists of human CRF-binding protein/CRF-R2 receptor complex; HEK293 CRF-R2/CRF-BP, calcium dye fluorescence (FLIPR); percent of saturating CRF peptide response; activation, % at 13.2 µM; 350,000 tested, 0.46% active;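 active means activation of at least 50%, plus an integration ratio under a set limit after plate pattern correction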;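 further: plate controls were neutral control wells without compound for no effect and CRF at EC100 for full effect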
TAAR1 agonist = human TAAR1 agonism. Q96RJ0. CHO RD-HGA16 TAAR1, Fluo-8 calcium fluorescence; vehicle wells 0%, saturating PEA agonist 100%. activation, % at 3 µM. 360,000 tested, 0.99% active. AID 624467;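 active means activation above the mean activation of all test compounds in the run plus 3 SD, cut at about 38% in these data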
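Repeats: no replicates (n 1) | Material: CHO-derived RD-HGA16 cells with stable Gα16 and human TAAR1 | Technique: Kinetic Fluo-8 calcium fluorescence | Schedule: 17-24 h seeding, 75 min 37 °C dye, 30 min RT | Evaluation: % activation from peak over basal fluorescence ratio, DMSO-to-PEA scaled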
ANO1 block = blocks the mouse calcium-activated chloride channel TMEM16A; Q8BHY3; HEK293 TMEM16A/YFP iodide influx fluorescence, ionomycin; normalized B-score (activity score, 25-100; higher = stronger inhibition) at 10 µM; 310,000 tested, 1.2% active; AID 588511;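 active means ratio plate-corrected score three or more library SD toward inhibition, starting fluorescence score within five deviations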;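 further: score derived from kinetic fluorescence span divided by baseline fluorescence per well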
TAAR1 antagonist = human TAAR1 antagonism; inhibition, % at 3 µM; 360,000 tested, 1.5% active; CHO RD-HGA16 TAAR1, Fluo-8 calcium fluorescence, antagonist; AID 624466; Q96RJ0;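 active means inhibition above a per-plate cutoff, the mean inhibition of test compounds on that plate plus 3 SD, cut at about 49% in these data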;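 further: 0% = DMSO plus EC80 beta-PEA response and 100% = DMSO alone without agonist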
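Material: RD-HGA16 CHO cells with stable hTAAR1 and Gα16; Dosing: single nominal final test compound concentration of 3 µM; Schedule: seeding 17-24 h prior, 75-min 37 °C, 30-min RT dye loading; Detection: kinetic Fluo-8 calcium fluorescence measurement; Measure: % inhibition from peak post-agonist over basal fluorescence ratio; Benchmarks: vehicle and agonist controls.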
TMEM16A act = activators or potentiators of mouse TMEM16A chloride channel; HEK293 TMEM16A/YFP-H148Q/I152L, iodide quench fluorescence; active compounds read low; B-score at 10 µM; 340,000 tested, 0.3% active;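 active means fluorescence-ratio B-score plate-corrected deviation score at least 3 library SD below zero, with starting fluorescence score within 5 deviations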;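 further: channel opened by trigger with iodide after compound preincubation; score built on the fluorescence ratio of max minus min over baseline; more negative score means more quench and so TMEM16A activation or potentiation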
Starred values were filed as active, the others as inactive; i = inactive; / = no result shown; ! = repeats disagree.

SMILES	CRFBP-R2 block	CRFR2-BP ag	TAAR1 agonist	ANO1 block	TAAR1 antagonist	TMEM16A act
CC(Sc1ccccc1)C(=O)N1CCN(S(=O)(=O)c2cccc(Br)c2)CC1 (stereo not given)	2	6	0	i	2	i
Cc1ccc(OCC(=O)Nc2ccc([N+](=O)[O-])cn2)cc1C	51*	6	-5	i	4	i
COc1cc(NC(=O)COc2cccc3c2OC(C)(C)C3)cc(OC)c1OC	9	0	13	/	59*	/
COC(C(=O)Nc1ccc(S(=O)(=O)Nc2ccc(F)cc2)cc1)c1ccccc1 (stereo not given)	-36	12	56*	i	37	i
Cc1ccccc1SCC(=O)NCC1(N2CCCCC2)CCCCC1	-2	1	-1	/	-15	/
O=C(Nc1ccc(OCc2ccccc2)cc1)c1ccccc1	-10	0	1	i	-3	i
O=C(Nc1ccc2nc(-c3ccccc3)oc2c1)c1ccco1	-21	-5	9	i	12	-14*
CC(=O)Nc1sc2c(c1-c1nc3ccccc3s1)CN(C(C)C)CC2	-49	94*	12	/	13	i
COC(=O)c1cc(C)sc1NC(=O)CN1CCN(C(=O)c2ccco2)CC1	0	-1	6	i	-12	i
C=CC[C@@H](CC(=O)N[C@@H](CO)Cc1ccccc1)C(=O)NC[C@@H](OC(=O)[C@@H](CC=C)Cc1ccc(F)cc1)c1ccccc1	11	-1	11	/	6	i
OC(CNCCC1C=Nc2ccccc21)Cn1c2ccc(Cl)cc2c2cc(Cl)ccc21 (stereo not given)	-32	0	40*	i	42	i
CSc1nnc(N2C(=O)C(O)=C(C(=O)c3ccco3)C2c2ccc(F)cc2)s1 (stereo not given)	19	13	3	i	-32	-6.6*
Cc1cc(C)nc(NN2C(=O)C=CC2=O)n1	7	1	/	i	/	i
CCOc1ccc(OCCC(=O)NNC(=O)c2ccncc2)cc1	-20	-1	2	/	-2	i
COc1ccccc1N1CCN(C(=O)C(=O)c2cn(CC(=O)N3CCCC3)c3ccccc23)CC1	62*	-1	0	i	2	i
COc1ccc(OC)c(/C=C2\N=C(c3ccccc3)OC2=O)c1	-84	104*	12	i	11	i
CC(=O)N(C)c1ccc(NC(=O)Nc2ccc(Cl)cc2)cc1	-3	1	44*	i	102*	i
CN(C)CC(=O)N[C@@H]1CC[C@@H](CCNS(=O)(=O)c2ccccc2)O[C@@H]1CO	/	/	2	/	-1	/
Cc1cc(/C=C(/C#N)c2nc3ccccc3[nH]2)c(C)n1-c1ccccc1C(=O)O	1	7	2	i	3	i
CN(Cc1cccnc1)C(=O)CCCc1c[nH]c2ccccc12	0	-3	8	i	8	i
Cc1ccc(NC(=O)c2cccs2)cc1NC(=O)c1ccc(F)cc1	4	-1	0	i	-14	i
CC(C)(C)n1nnnc1C(c1ccc(C(F)(F)F)cc1)N(Cc1ccc(F)cc1)Cc1ccco1 (stereo not given)	2	5	7	i	-1	i
CN(CCCNC(=O)Cn1cccc1C(=O)c1ccccc1)C1CCCCC1	-9	0	6	i	11	i
COC(=O)c1cc(OC)c(OC)cc1NC(=O)c1c(-c2ccccc2Cl)noc1C	63*	0	11	i	16	i
CC(c1ccccc1)N1C(=O)c2ccc(C(=O)Nc3ccc(Br)cc3C(=O)O)cc2C1=O (stereo not given)	59*	0	1	100*	-17	i
SMILES	CRFBP-R2 block	CRFR2-BP ag	TAAR1 agonist	ANO1 block	TAAR1 antagonist	TMEM16A act
COc1cc(C2C3=C(CC(C)(C)CC3=O)N(C)C3=C2C(=O)CC(C)(C)C3)cc(Br)c1O	8	0	-1	i	13	i
Cc1ccc(CN2CCSc3ccc(C(=O)N4CCN(c5ncccn5)CC4)cc32)cc1	62*	-3	/	i	/	i
COc1ccc(NC(=O)NS(=O)(=O)c2ccc(C)cc2)cn1	-8	3	17	i	15	-7.5*
COC(=O)C(C(=O)OC)C(CC(=O)c1ccc(Br)cc1)c1ccccc1 (stereo not given)	14	2	1	/	0	i
CCOC(=O)C1CCCN(C(=S)Nc2cc(C)cc(C)c2)C1 (stereo not given)	-3	-1	50*	i	46	i
COc1cc(/C=C2\SC(=O)N(c3ccccc3Cl)C2=O)cc([N+](=O)[O-])c1O	88*	-1	-2	/	9	i
Cc1cccc(C)c1OCC(=O)NNC(=S)NC(=O)C1CC1	-18	23	48*	i	19	i
COc1ccc(C(=O)NNC(=S)NC(=O)c2ccc(F)cc2)cc1Br	-4	77*	51*	i	6	i
COc1ccnc(Oc2ccccc2)c1C(=O)N/C=N/OCc1ccccc1F	-5	0	22	i	49*	i
CC(C)c1cc(=O)oc2c3c4c(cc12)CCCN4CCC3	-3	8	1	i	14	i
CN(Cc1ccccc1)C(=O)COC(=O)c1ccccc1NS(=O)(=O)c1cccc(N)c1	-5	-1	7	i	-7	i
CN(C)C(CNC(=O)c1ccc(-c2ccccc2)cc1)c1ccccc1 (stereo not given)	-9	1	21	i	-1	i
COc1cccc(C(CNC(=O)c2ccc(Cl)c(S(=O)(=O)N3CCCC3)c2)N(C)C)c1 (stereo not given)	-3	-1	5	/	2	i
O=C1CCSc2c1ccc1ccccc21	61*	-3	-2	/	-10	i
COc1ccc(-c2n[nH]c(C)c2-c2cscn2)c(O)c1	0	-6	0	i	2	i
CCN1CCN(Cc2ccc(NC(=O)c3cc(NC(=O)c4ccno4)cc(OC)c3)cc2C(F)(F)F)CC1	14	-1	7	i	14	i
Cc1cc(C)c(N2CCN(S(=O)(=O)N3CCCCCC3)CC2)c(C)c1	-39	35	9	25*	44	-22*
CCN1CCN(C(c2cccs2)C(C)NC(=S)Nc2cccc(C)c2C)CC1 (stereo not given)	-15	1	4	i	-3	i
C=C(c1ccccc1Cl)[n+]1ccccc1	1	1	5	i	-20	i
